Measured values reported in article PMC10443334 (Microbial Biotechnology, 2023).
Where a SMILES comes first, the peptide text is derived from it. Bridges are numbered along the chain shown (N, C = ends). [ ]: non-standard residue; d: D form. The star is where a group is joined. X1 = CC[C@H](C)CCCCC(=O)*; Dab = NCC[C@H](N)C(=O)O

Tests used:
THP-1 cells [1] = assay: NF-κB activation western blot; type: cell-based, human; conditions: TAK242 1 μM (infection) or 100 nM (LPS) for 1 h
In short: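 THP-1 cells were differentiated with PMA (10 ng/mL, 48 h). For infection, cells got TAK242 1 μM for 1 h, then washed log-phase BL21/pEmpty or BL21/pMCR-1 at MOI 50 in serum-free medium with kanamycin and IPTG for 4 h. For LPS, cells got TAK242 100 nM for 1 h, then purified LPS (1 μg/mL) for 4 h. Cell extracts were western blotted and relative band levels quantified.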

THP-1 cells [2] = assay: LDH release and caspase 1 western blot after OMV stimulation; type: cell-based, human; conditions: Wed 50 μM pre-treatment for 2 h, OMVs 20 μg protein/mL
In short: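 PMA-differentiated (10 ng/mL, 48 h) THP-1 macrophages were pre-treated with DMSO or 50 μM Wed, then exposed to OMVs (20 μg protein/mL) for 4 h at 37°C, 5% CO2. OMVs came from 8 h LB culture supernatants, filtered, concentrated on 100-kDa filters and pelleted at 150,000 g for 3 h. LDH in media was read by kit as % of 0.1% Triton X-100 lysis; lysates were western blotted with chemiluminescent quantitation.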

BL21/pMCR-1 [3] = assay: Microdilution MIC/MBC; type: cell-based, E. coli; conditions: MIC ratio BL21/pMCR-1 vs BL21/pEmpty
In short: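 Broth microdilution MIC/MBC followed CLSI. Strains were E. coli BL21 carrying pET28a-mcr-1 or empty pET28a, grown in LB (pH 7.2–7.4) with 50 μg/mL kanamycin. MCR-1 expression was induced with 0.5 mM IPTG at 37°C with shaking at 220 rpm.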

BL21/pMCR-1 [4] = assay: Time-killing kinetics; type: cell-based, E. coli; conditions: 16 μg/mL, 1 × 10^5 CFU/mL, IPTG, 37°C, agar plate dilution count
In short: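 Suspensions of IPTG-induced BL21/pMCR-1 (1 × 10^5 CFU/mL) were sub-cultured into tubes with IPTG, with or without test compound at 4 × MIC, at 37°C. Viable counts were taken by agar plate dilution at fixed time intervals. Data are mean ± SD from three independent experiments.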

CCOC(=O)C1=CCCC[C@H]1S(=O)(=O)Nc1ccc(F)cc1Cl [TAK242, Resatorvid]
p-P65 and p-IκB after infection or LPS stimulation (THP-1 cells [1]): inhibited

COc1cc(O)c2c(c1)oc(=O)c1c3cc(O)c(O)cc3oc21 [Wed, wedelolactone]
macrophage cell death and caspase-1 processing after OMV stimulation (THP-1 cells [2]): markedly reduced

CC[C@H](C)CCCCC(=O)N[C@@H](CCN)C(=O)N[C@H](C(=O)N[C@@H](CCN)C(=O)N[C@H]1CCNC(=O)[C@H]([C@@H](C)O)NC(=O)[C@H](CCN)NC(=O)[C@H](CCN)NC(=O)[C@H](CC(C)C)NC(=O)[C@@H](Cc2ccccc2)NC(=O)[C@H](CCN)NC1=O)[C@@H](C)O [polymyxin B, Polymyxin B sulphate] (X1-[Dab]T[Dab][Dab][Dab][dF]L[Dab][Dab]T; lactam 4-C (inferred); N-terminus assumed)
increase of MIC against BL21/pMCR-1 compared to BL21/pEmpty (BL21/pMCR-1 [3]): 8 fold
time to eradicate all bacteria (time-kill kinetics) (BL21/pMCR-1 [4]): 4 h
